From the RNAGym collection of RNA variant scans (doi:10.1126/science.aae0568)
Fewer inactive variants are shown than the library holds.

B1: tRNA (parent)
chain: GUUCCGUUGGCGUAAUGGUAACGCGUCUCCCUCCUAAGGAGAAGACUGCGGGUUCGAGUCCCGUACGGAACG

Variants of: B1
Assay: yeast fitness relative to wild type (ratio to wild type); higher = fitter; tRNA-Arg(CCU), competitive growth, 37 C, YPD
Method in brief: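 A pool of Saccharomyces cerevisiae strains, each with a tRNA-Arg(CCU) gene variant at the native genomic locus, was competed in YPD at 37°C for 24 hours across six parallel replicates. The variants had been chemically synthesised at a 3% per-site mutation rate over 69 sites, and gene amplicons before and after competition were read by 100-nucleotide paired-end sequencing. Darwinian fitness relative to wild type rested on changes in genotype frequencies. Genotypes required ≥ 100 starting reads, and estimates < 0.5 were set to 0.5.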

| Variant | yeast fitness |
| --- | --- |
| A14G C30A C34A A43C C60G C62A | ≤ 0.5 |
| A14G C30A C46U G52C C66U | ≤ 0.5 |
| A14G C30U | 0.81 |
| A14G C30U G39A C60G | ≤ 0.5 |
| A14G C31G A37G | ≤ 0.5 |
| A14G C31U A37G A45C A70G | ≤ 0.5 |
| A14G C31U G58C G68A | ≤ 0.5 |
| A14G C31U G68A | 0.568 |
| A14G C31U U35C A40G A65U | ≤ 0.5 |
| A14G C33G A70U | 0.545 |
| A14G C33U G63A | 0.614 |
| A14G C34G A43C G58U A65U | ≤ 0.5 |
| A14G C34G A43C U47C | 0.533 |
| A14G C34U C49A C60U | 0.512 |
| A14G C46U | 0.886 |
| A14G C46U G50C G51A C55U A57U C62G A70U | ≤ 0.5 |
| A14G C49G A69U A70C | 0.618 |
| A14G C49G G56C | ≤ 0.5 |
| A14G C55A A57U G58C A69U | ≤ 0.5 |
| A14G C55G A57C | 0.598 |
| A14G C55U A65G | 0.513 |
| A14G C61G | 0.721 |
| A14G C62U | 0.937 |
| A14G G18A C22G C49A | ≤ 0.5 |

| Variant | yeast fitness |
| --- | --- |
| A14G G18A C55U | ≤ 0.5 |
| A14G G18C C30G G52C C61A | ≤ 0.5 |
| A14G G18C C60A C66U | ≤ 0.5 |
| A14G G23A U64G A69U | ≤ 0.5 |
| A14G G23C A70U | 0.564 |
| A14G G23U G58A | ≤ 0.5 |
| A14G G25A A36G A42U G68C | 0.576 |
| A14G G25A C30A | 0.563 |
| A14G G38A | 0.799 |
| A14G G39A | 0.751 |
| A14G G41A A70G | 0.638 |
| A14G G41C C46A | 0.791 |
| A14G G48A C62A | 0.65 |
| A14G G48C | 0.701 |
| A14G G50U G67C | ≤ 0.5 |
| A14G G52A | 0.631 |
| A14G G56U A65U G68C | ≤ 0.5 |
| A14G G58A | 0.836 |
| A14G G58C C66A | ≤ 0.5 |
| A14G G67A | 0.821 |
| A14G U16G G18C U59A A65U | ≤ 0.5 |
| A14G U19A A20G A40U | ≤ 0.5 |
| A14G U19A C27G U28A C34A A36G A43G | 0.608 |
| A14G U19A C27U C34U C66U | ≤ 0.5 |

| Variant | yeast fitness |
| --- | --- |
| A14G U19C C60G | ≤ 0.5 |
| A14G U19C G68A | 0.559 |
| A14G U26A C27G | ≤ 0.5 |
| A14G U26C A37G C61U G68A | ≤ 0.5 |
| A14G U26G | 0.81 |
| A14G U26G A37U A45U G51A A65C | ≤ 0.5 |
| A14G U26G A43C G68A | ≤ 0.5 |
| A14G U28C G67A | 0.534 |
| A14G U32A | 0.554 |
| A14G U32C C55U | ≤ 0.5 |
| A14G U32G A45G A69U | ≤ 0.5 |
| A14G U35A G56A C66U | ≤ 0.5 |
| A14G U35G C55A G63A | ≤ 0.5 |
| A14G U64C | 0.924 |
| A14U | 0.667 |
| A14U A15C A40G U47C G56C G67C | ≤ 0.5 |
| A14U A15C C31G A43U | 0.627 |
| A14U A15G C34G | ≤ 0.5 |
| A14U A15G C34G C61U A70C | ≤ 0.5 |
| A14U A15G C55G C61G | 0.637 |
| A14U A15U C49U G56C | ≤ 0.5 |
| A14U A20C A37C C49G | ≤ 0.5 |
| A14U A21C | 0.705 |
| A14U A21C C22U C33G A45G C46G G52C | ≤ 0.5 |

| Variant | yeast fitness |
| --- | --- |
| A14U A21G C29G U59A | ≤ 0.5 |
| A14U A21U | 0.547 |
| A14U A21U G67C | 0.596 |
| A14U A36C U53C A69C | ≤ 0.5 |
| A14U A37C C46U C61G | ≤ 0.5 |
| A14U A37G G44C A45C G50A C55G | 0.594 |
| A14U A37U U47A | 0.632 |
| A14U A37U U47C | ≤ 0.5 |
| A14U A40G A45U G56A | ≤ 0.5 |
| A14U A40U U54A A70G | 0.568 |
| A14U A40U U54A C55U U64C | ≤ 0.5 |
| A14U A42G | 0.529 |
| A14U A42U | 0.652 |
| A14U A42U C49U C61U C66U | ≤ 0.5 |
| A14U A43C U54A | ≤ 0.5 |
| A14U A43G | 0.537 |
| A14U A45C C49U A65C | ≤ 0.5 |
| A14U A45C G56A | 0.581 |
| A14U A45C U47C C55U A65C A69C | ≤ 0.5 |
| A14U A57C U59A | 0.703 |
| A14U A70U | 0.713 |
| A14U C22A | 0.668 |
| A14U C22G A57C G63C C66U | 0.578 |
| A14U C24G A57C | ≤ 0.5 |

| Variant | yeast fitness |
| --- | --- |
| A14U C24G U54G | ≤ 0.5 |
| A14U C27U C55G | 0.517 |
| A14U C29A C49A A69U | ≤ 0.5 |
| A14U C29U A37U C49A G67A | ≤ 0.5 |
| A14U C30A | 0.565 |
| A14U C30A A43U | ≤ 0.5 |
| A14U C30A A43U C49U | 0.545 |
| A14U C30G A40G C66U | ≤ 0.5 |
| A14U C30G U32G | ≤ 0.5 |
| A14U C30U | 0.558 |
| A14U C30U C55G | ≤ 0.5 |
| A14U C30U C62A | ≤ 0.5 |
| A14U C31A C46U G48A C49U | ≤ 0.5 |
| A14U C31A C66A | ≤ 0.5 |
| A14U C31U C34A A45U C49U | ≤ 0.5 |
| A14U C33U A36U G41C | ≤ 0.5 |
| A14U C34G A37C A57C | ≤ 0.5 |
| A14U C34G C49G C66U | ≤ 0.5 |
| A14U C34G C66U | ≤ 0.5 |
| A14U C46U G48C G63A G68A | ≤ 0.5 |
| A14U C49A G68A | ≤ 0.5 |
| A14U C49U | 0.629 |
| A14U C60G A70C | ≤ 0.5 |
| A14U C62G | 0.692 |

| Variant | yeast fitness |
| --- | --- |
| A14U C62U C66G | ≤ 0.5 |
| A14U G17A A43C C46U | ≤ 0.5 |
| A14U G17A G23C C29U C34G A45C U54G | ≤ 0.5 |
| A14U G17C A70G | ≤ 0.5 |
| A14U G17C C24A C30G C62A A70U | ≤ 0.5 |
| A14U G17C C30G G41C A42C U47C G50A C62A | ≤ 0.5 |
| A14U G18A | ≤ 0.5 |
| A14U G18A C30A | ≤ 0.5 |
| A14U G23A C31U A43U | ≤ 0.5 |
| A14U G23C C29G G51A G56C | ≤ 0.5 |
| A14U G23C C55G | ≤ 0.5 |
| A14U G23U C61G | ≤ 0.5 |
| A14U G23U G68C | 0.514 |
| A14U G25A | 0.686 |
| A14U G25A C30G C62G | ≤ 0.5 |
| A14U G25A U35A G39U A65G | ≤ 0.5 |
| A14U G38C C46A | 0.551 |
| A14U G39A | 0.671 |
| A14U G41C | 0.565 |
| A14U G44C G50A | ≤ 0.5 |
| A14U G52A G68C | ≤ 0.5 |
| A14U G52C | ≤ 0.5 |
| A14U U16A C22U C24A G67A A69C | 0.67 |
| A14U U16A C27G A40U A57U C66A | ≤ 0.5 |

| Variant | yeast fitness |
| --- | --- |
| A14U U16A G25A A37G | ≤ 0.5 |
| A14U U16A U26G C29G G67C | ≤ 0.5 |
| A14U U16G C33G G50A G58C G63C | ≤ 0.5 |
| A14U U16G U19A A42G | 0.512 |
| A14U U16G U19A A42G G52A | ≤ 0.5 |
| A14U U19A A21C G48C A70G | 0.505 |
| A14U U19A A21C G48C G63A A70G | ≤ 0.5 |
| A14U U19A A36C | ≤ 0.5 |
| A14U U19C C29U C30A A45C | ≤ 0.5 |
| A14U U26A | 0.694 |
| A14U U26A C62G | ≤ 0.5 |
| A14U U26A G58C | ≤ 0.5 |
| A14U U26C A57U | ≤ 0.5 |
| A14U U26G C49G | ≤ 0.5 |
| A14U U26G G56A A65G C66U | ≤ 0.5 |
| A14U U28A G67C | ≤ 0.5 |
| A14U U28A U59C C60G | ≤ 0.5 |
| A14U U35A G52A C61G C66A | ≤ 0.5 |
| A14U U35C U53G | 0.634 |
| A14U U47A A69G | 0.66 |
| A14U U53C | 0.613 |
| A14U U59A | 0.583 |
| A14U U64C A65G | 0.567 |
